Results taken from ChEMBL document CHEMBL1165950, “Design and synthesis of new potent anticancer pyrazoles with high FLT3 kinase inhibitory selectivity” (Bioorg Med Chem, 2010).

Columns and labels:
Type in all cases: functional
NCI-H226 [1] = assay: Cytotoxicity against human NCI-H226 cells assessed as cell growth at 0.001 uM after 48 hrs by sulforhodamine B assay; details: NCI-H226, 48 h, read-out: Activity
NCI/ADR-RES = assay: Cytotoxicity against human NCI/ADR-RES cells assessed as cell growth at 100 nM after 48 hrs by sulforhodamine B assay; details: read-out: Activity
NCI-H226 [2] = assay: Cytotoxicity against human NCI-H226 cells assessed as cell growth at 10 uM; details: read-out: Activity
In short: (§1)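 NCI-60 screen: cells grown in RPMI 1640 with 5% FBS and 2 mM L-glutamine, plated at 5000–40,000 cells/well according to doubling time, and preincubated 24 h at 37 °C, 5% CO2. The single 10 µM dose (DMSO stock) was added, then incubated 48 h. Cells were TCA-fixed and stained with 0.4% SRB, read at 515 nm, and growth % calculated against time-zero and control plates.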

MDA-MB-435 = assay: Cytotoxicity against human MDA-MB-435 cells assessed as cell growth at 10 uM after 48 hrs by sulforhodamine B assay; details: MDA-MB-435, 48 h, read-out: Activity
SW-620 [3] = assay: Cytotoxicity against human SW620 cells assessed as cell growth at 10 uM after 48 hrs by sulforhodamine B assay; details: SW-620, 48 h, read-out: Activity
K562 [4] = assay: Cytotoxicity against human K562 cells assessed as cell growth at 0.001 uM after 48 hrs by sulforhodamine B assay; details: K562, 48 h, read-out: Activity
PC-3 [5] = assay: Cytotoxicity against human PC3 cells assessed as cell growth at 10 uM; details: read-out: Activity; in short: as §1
[6] = Growth inhibition of human […] cells after 48 hrs by sulforhodamine B assay; details: for CC50: read-out: LC50 (the source's name)
In short: (§2)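 NCI 60-cell screen, five-dose mode. Cells grown in RPMI 1640 with 5% FBS and 2 mM L-glutamine and plated at 5000-40,000 cells/well according to doubling time. After 24 h preincubation, a Tz plate was TCA-fixed. Five concentrations (10-fold or 1/2 log dilutions) were applied for 48 h at 37 °C. SRB staining read at 515 nm. IC50 taken from [(Ti-Tz)/(C-Tz)]×100 = 50.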

K562 [7] = assay: Cytotoxicity against human K562 cells assessed as cell growth at 0.01 uM after 48 hrs by sulforhodamine B assay; details: K562, 48 h, read-out: Activity
HCT-15 [8] = assay: Cytotoxicity against human HCT15 cells assessed as cell growth at 10 uM after 48 hrs by sulforhodamine B assay; details: HCT-15, 48 h, read-out: Activity
PC-3 [9] = assay: Cytotoxicity against human PC3 cells assessed as cell growth at 1 uM after 48 hrs by sulforhodamine B assay; details: PC-3, 48 h, read-out: Activity
SR = assay: Cytotoxicity against human SR cells assessed as cell growth at 10 uM; details: read-out: Activity; in short: as §1
SNB-75 = assay: Cytotoxicity against human SNB75 cells assessed as cell growth at 1 uM after 48 hrs by sulforhodamine B assay; details: SNB-75, 48 h, read-out: Activity
RXF 393 = assay: Cytotoxicity against human RXF393 cells assessed as cell growth at 10 uM; details: read-out: Activity; in short: as §1
A498 [10] = assay: Cytotoxicity against human A498 cells assessed as cell growth at 0.001 uM after 48 hrs by sulforhodamine B assay; details: A498, 48 h, read-out: Activity
In short: (§3)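 NCI-60 five-dose screen. Cells were grown in RPMI 1640 with 5% FBS and 2 mM L-glutamine, plated at 5000–40,000 cells/well and preincubated for 24 h. Time-zero plates were TCA-fixed. DMSO-solubilized drug was added at five concentrations (10-fold or ½-log serial dilutions) for 48 h at 37 °C, 5% CO2. Cells were TCA-fixed, stained with 0.4% SRB and read at 515 nm. Percent growth used time-zero, control and test absorbances.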

HL-60(TB) = assay: Cytotoxicity against human HL-60(TB) cells assessed as cell growth at 0.001 uM after 48 hrs by sulforhodamine B assay; details: HL-60, 48 h, read-out: Activity
In short: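 NCI 60-cell panel. Cells are grown in RPMI 1640 with 5% FBS and 2 mM L-glutamine, seeded at 5000–40,000 cells/well according to doubling time, and preincubated 24 h. Time-zero plates are TCA-fixed. Compound from DMSO stock is given at five 10-fold or 1/2-log concentrations for 48 h at 37 °C, 5% CO2. Suspension cells are fixed with 80% TCA (final 16%) and SRB-stained, with absorbance at 515 nm. Percent growth is derived from Tz, control and test readings.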

UACC-257 = assay: Cytotoxicity against human UACC257 cells assessed as cell growth at 10 uM; details: read-out: Activity; in short: as §1
SW-620 [11] = assay: Cytotoxicity against human SW620 cells assessed as cell growth at 100 nM after 48 hrs by sulforhodamine B assay; details: SW-620, 48 h, read-out: Activity
SK-MEL-28 = assay: Cytotoxicity against human SK-MEL-28 cells assessed as cell growth at 0.01 uM after 48 hrs by sulforhodamine B assay; details: SK-MEL-28, 48 h, read-out: Activity
A498 [12] = assay: Cytotoxicity against human A498 cells assessed as cell growth at 1 uM after 48 hrs by sulforhodamine B assay; details: A498, 48 h, read-out: Activity; in short: as §3
HCT-15 [13] = assay: Cytotoxicity against human HCT15 cells assessed as cell growth at 100 nM after 48 hrs by sulforhodamine B assay; details: HCT-15, 48 h, read-out: Activity
K562 [14] = assay: Cytotoxicity against human K562 cells assessed as cell growth at 100 nM after 48 hrs by sulforhodamine B assay; details: K562, 48 h, read-out: Activity
UO-31 = assay: Cytotoxicity against human UO31 cells assessed as cell growth at 100 nM after 48 hrs by sulforhodamine B assay; details: UO-31, 48 h, read-out: Activity
TK-10 = assay: Cytotoxicity against human TK10 cells assessed as cell growth at 100 nM after 48 hrs by sulforhodamine B assay; details: TK-10, 48 h, read-out: Activity
HCT-116 = assay: Cytotoxicity against human HCT116 cells assessed as cell growth at 0.001 uM after 48 hrs by sulforhodamine B assay; details: HCT-116, 48 h, read-out: Activity
SF-539 = assay: Growth inhibition of human SF539 cells after 48 hrs by sulforhodamine B assay; details: SF-539, 48 h; for CC50: read-out: LC50 (the source's name); in short: as §2
[15] = Growth inhibition of human NCI60 cells at 10 uM after 48 hrs by sulforhodamine B assay relative to control; details: NCI60, 48 h, read-out: GI
In short: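 Single-dose NCI screen at 10 µM across the 60-line panel, 48 h exposure at 37 °C after a 24 h preincubation. Adherent cells were fixed with cold TCA and stained with 0.4% SRB, and absorbance was read at 515 nm. Inhibition % was taken as 100 minus growth %, and the mean across all lines was reported.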

IGROV-1 = assay: Cytotoxicity against human IGROV1 cells assessed as cell growth at 10 uM after 48 hrs by sulforhodamine B assay; details: IGROV-1, 48 h, read-out: Activity
SF-295 = assay: Growth inhibition of human SF295 cells after 48 hrs by sulforhodamine B assay; details: SF-295, 48 h; for CC50: read-out: LC50 (the source's name); in short: as §2

Row | SMILES | growth at 0.001 µM (NCI-H226 [1]) [%] | growth at 0.1 µM (NCI/ADR-RES) [%] | growth at 10 µM (NCI-H226 [2]) [%] | growth at 10 µM (MDA-MB-435) [%] | growth at 10 µM (SW-620 [3]) [%] | growth at 0.001 µM (K562 [4]) [%] | growth at 10 µM (PC-3 [5]) [%] | GI50 [6] [µM] | TGI [6] [µM] | CC50 [6] [µM] | growth at 0.01 µM (K562 [7]) [%] | growth at 10 µM (HCT-15 [8]) [%] | growth at 1 µM (PC-3 [9]) [%] | growth at 10 µM (SR) [%] | growth at 1 µM (SNB-75) [%] | growth at 10 µM (RXF 393) [%] | growth at 0.001 µM (A498 [10]) [%] | growth at 0.001 µM (HL-60(TB)) [%] | growth at 10 µM (UACC-257) [%] | growth at 0.1 µM (SW-620 [11]) [%] | further results
1 | COc1cc(C)cc(-c2c(-c3ccnc(-c4ccc(C(C)=O)cc4)c3)cnn2CC#N)c1 | 100 | 83 | 83.7 | 16 | 14 | 81 | 77.3 | 2.59 | 9.02 | > 100 | 80 | 12 | 24 | 25 | -5 | 54.8 | 74 | 101 | 92.8 | 71 | growth at 0.01 µM (SK-MEL-28): 94%; growth at 1 µM (A498 [12]): 17%; growth at 0.1 µM (HCT-15 [13]): 87%; growth at 0.1 µM (K562 [14]): 47%; growth at 0.1 µM (UO-31): 78%; growth at 0.1 µM (TK-10): 111%; growth at 0.001 µM (HCT-116): 97%; GI50 (SF-539): 2.02 µM; TGI (SF-539): 4.66 µM; CC50 (SF-539): > 100 µM; inhibition of growth at 10 µM [15]: 33.4%; growth at 10 µM (IGROV-1): 14%; GI50 (SF-295): 5.84 µM; TGI (SF-295): > 100 µM; CC50 (SF-295): > 100 µM
2 | Cc1cc(O)cc(-c2nn(CC#N)cc2-c2ccnc(-c3ccc(Oc4ccccc4)cc3)c2)c1 | 92 | 95 | 70.3 | -59 | -100 | 63 | 66.4 | 2.25 | 6.52 | > 100 | 44 | -73 | -12 | 32.4 | 30 | 24.6 | 88 | 96 | 71.7 | 92 | growth at 0.01 µM (SK-MEL-28): 94%; growth at 1 µM (A498 [12]): 26%; growth at 0.1 µM (HCT-15 [13]): 91%; growth at 0.1 µM (K562 [14]): 46%; growth at 0.1 µM (UO-31): 85%; growth at 0.1 µM (TK-10): 102%; growth at 0.001 µM (HCT-116): 95%; GI50 (SF-539): 3.38 µM; TGI (SF-539): 13.5 µM; CC50 (SF-539): 44 µM; inhibition of growth at 10 µM [15]: 46.6%; growth at 10 µM (IGROV-1): -74%; GI50 (SF-295): 4.42 µM; TGI (SF-295): 21.2 µM; CC50 (SF-295): 75.2 µM
3 | COc1cc(C)cc(-c2nn(CC#N)cc2-c2ccnc(-c3ccc(N(C)C)cc3)c2)c1 | 103 | -22 | 24.9 | -2 | 11 | 66 | 31.6 | 1.36 | 10.7 | > 100 | 61 | -20 | 17 | 9.06 | -12 | -17.1 | 91 | 97 | 68.2 | 14 | growth at 0.01 µM (SK-MEL-28): 102%; growth at 1 µM (A498 [12]): -26%; growth at 0.1 µM (HCT-15 [13]): 15%; growth at 0.1 µM (K562 [14]): 10%; growth at 0.1 µM (UO-31): 39%; growth at 0.1 µM (TK-10): 50%; growth at 0.001 µM (HCT-116): 96%; GI50 (SF-539): 0.259 µM; TGI (SF-539): 0.596 µM; CC50 (SF-539): > 100 µM; inhibition of growth at 10 µM [15]: 92.3%; growth at 10 µM (IGROV-1): -6%; GI50 (SF-295): 0.304 µM; TGI (SF-295): 1.91 µM; CC50 (SF-295): > 100 µM
4 | Cc1cc(O)cc(-c2nn(CC#N)cc2-c2ccnc(-c3ccc(N(C)C)cc3)c2)c1 | 100 | 91 | 35.8 | -31 | -33 | 100 | 40.4 | 3.71 | 22.2 | > 100 | 101 | -39 | 18 | 20.5 | -22 | 64.7 | 101 | 100 | 54.1 | 83 | growth at 0.01 µM (SK-MEL-28): 94%; growth at 1 µM (A498 [12]): 5%; growth at 0.1 µM (HCT-15 [13]): 90%; growth at 0.1 µM (K562 [14]): 80%; growth at 0.1 µM (UO-31): 82%; growth at 0.1 µM (TK-10): 125%; growth at 0.001 µM (HCT-116): 95%; GI50 (SF-539): 2.12 µM; TGI (SF-539): 5.33 µM; CC50 (SF-539): 27.3 µM; inhibition of growth at 10 µM [15]: 65.3%; growth at 10 µM (IGROV-1): -37%; GI50 (SF-295): 2.18 µM; TGI (SF-295): 8.71 µM; CC50 (SF-295): 84.1 µM
5 | COc1cc(C)cc(-c2nn(CC#N)cc2-c2ccc(-c3cccc(C(C)=O)c3)nc2)c1 | 95 | 59 | 47.8 | -22 | -11 | 82 | 31.5 | 3.3 | 18.6 | > 100 | 80 | 3 | 20 | 18.4 | -20 | -51 | 76 | 94 | 50.8 | 56 | growth at 0.01 µM (SK-MEL-28): 93%; growth at 1 µM (A498 [12]): -21%; growth at 0.1 µM (HCT-15 [13]): 69%; growth at 0.1 µM (K562 [14]): 27%; growth at 0.1 µM (UO-31): 79%; growth at 0.1 µM (TK-10): 101%; growth at 0.001 µM (HCT-116): 101%; GI50 (SF-539): 1.73 µM; TGI (SF-539): 4.65 µM; CC50 (SF-539): > 100 µM; inhibition of growth at 10 µM [15]: 78.7%; growth at 10 µM (IGROV-1): -40%; GI50 (SF-295): 2.63 µM; TGI (SF-295): > 100 µM; CC50 (SF-295): > 100 µM
